Data reported in ChEMBL document CHEMBL2021803, “Antitumor agents. 289. Design, synthesis, and anti-breast cancer activity in vivo of 4-amino-2H-benzo[h]chromen-2-one and 4-amino-7,8,9,10-tetrahydro-2H-benzo[h]chromen-2-one analogues with improved water solubility” (J Nat Prod, 2012).
In brackets after ≈: the same amount, converted by molar mass. Activity calls are given as the source filed them. The rule behind the calls is not given here.

Tests used:
KB = experiment: Cytotoxicity against human KB cells after 72 hrs by SRB assay; format: functional, cell-based
[1] = Cytotoxicity against human KBVIN cells after 72 hrs by SRB assay; format: functional, cell-based
A549 = experiment: Cytotoxicity against human A549 cells after 72 hrs by SRB assay; format: functional, cell-based
DU-145 = experiment: Cytotoxicity against human DU145 cells after 72 hrs by SRB assay; format: functional, cell-based
SK-BR-3 = experiment: Cytotoxicity against human SKBR3 cells after 72 hrs by SRB assay; format: functional, cell-based
Mus musculus [2] = experiment: Reduction in ductal branching in Brca/p53 mutant mouse mammary gland at 0.1 mg, ip administered daily for 10 days by immunostaining technique; format: functional; set-up: scale not given: the % may be the effect or the level left; settings: in the assay text read “Carmine alum whole-mount staining” for “immunostaining technique”
How it was run: (§1)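 Three-month-old wild-type or Brca1/p53 Cre mutant mice (mixed C57BL/6 × 129/Sv) given 0.1 mg i.p. daily (DMSO stock […] diluted in 40% PEG and 0.9% NaCl at dosing); vehicle controls. Fourth-pair mammary glands whole-mounted, Carnoy's fixed 3 h, Carmine alum stained overnight. Branching points counted in three random areas totaling about 2 mm².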

Mus musculus [3] = experiment: Reduction in ductal branching in wild type mouse mammary gland at 0.1 mg, ip administered daily for 10 days by immunostaining technique; format: functional, organism-based; set-up: scale not given: the % may be the effect or the level left; settings: in vivo, 240 h; how it was run: as §1
Mus musculus [4] = experiment: Induction of apoptosis in Brca/p53 mutant mouse mammary gland assessed as increase in cleaved caspase-3 at 0.1 mg, ip administered daily for 10 days by immunohistochemical staining method relative to vehicle-treated control; format: functional
How it was run: (§2)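 Wild-type or Brca1/p53 Cre mutant mice (C57BL/6 × 129/Sv), three months old, dosed i.p. daily with 0.1 mg in DMSO/40% PEG/0.9% NaCl (10:30:60 μL), made fresh; vehicle controls. Mammary glands fixed in 4% paraformaldehyde at 4 °C overnight, paraffin-embedded, cut into 5-μm sections. Retrieval by boiling in citrate pH 6.0, then rabbit polyclonal anti-cleaved caspase-3. Read as percentage of positive cells per duct.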

Mus musculus [5] = experiment: Induction of apoptosis in wild type mouse mammary gland assessed as increase in cleaved caspase-3 at 0.1 mg, ip administered daily for 10 days by immunohistochemical staining method relative to vehicle-treated control; format: organism-based; settings: in vivo, 240 h; how it was run: as §2
[6] = Solubility of the compound in water; format: physicochemical
Mus musculus [7] = experiment: Reduction in ductal branching in Brca/p53 mutant mouse at 0.1 mg, ip administered daily for 10 days; format: functional, organism-based; how it was run: as §1
Mus musculus [8] = experiment: Antiproliferative activity of Brca/p53 mutant mouse mammary epithelial cells assessed as reduction in DNA synthesis at 0.1 mg, ip administered daily for 10 days by BrdU-based immunostaining method; format: functional, Epithelial cell; set-up: scale not given: the % may be the effect or the level left
How it was run: (§3)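 Three-month-old mice (C57BL/6 × 129/Sv mixed background; wild-type or Brca1/p53 Cre mutant) dosed i.p. daily, 0.1 mg in 10 μL of […] DMSO stock plus 30 μL 40% PEG and 60 μL 0.9% NaCl, made fresh; vehicle controls. Paraffin sections, citrate pH 6.0 microwave retrieval 20 min, anti-BrdU 1:1000, ABC detection; BrdU-positive cells averaged over 15 ducts.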

Mus musculus [9] = experiment: Antiproliferative activity of wild type mouse mammary epithelial cells assessed as reduction in DNA synthesis at 0.1 mg, ip administered daily for 10 days by BrdU-based immunostaining method; format: organism-based, Epithelial cell; settings: in vivo, 240 h; how it was run: as §3
Mus musculus [10] = experiment: Induction of apoptosis in Brca/p53 mutant mouse mammary gland assessed as increase in cytoplasmic localization of cleaved caspase-3 at 0.1 mg, ip administered daily for 10 days by immunohistochemical staining method; format: functional, organism-based; how it was run: as §2
Mus musculus [11] = experiment: Induction of apoptosis in Brca/p53 mutant mouse mammary gland assessed as increase in perinuclear localization of cleaved caspase-3 at 0.1 mg, ip administered daily for 10 days by immunohistochemical staining method; format: functional, organism-based; how it was run: as §2

Row | Structure (SMILES) | IC50 (KB; Homo sapiens, KB, 72 h) [nM] | IC50 ([1]; Homo sapiens, KBVIN, 72 h) [nM] | IC50 (A549; Homo sapiens, A549, 72 h) [nM] | IC50 (DU-145; Homo sapiens, DU-145, 72 h) [nM] | IC50 (SK-BR-3; Homo sapiens, SK-BR-3, 72 h) [nM] | IC50 (KB; kb) [nM] | IC50 ([1]; kbvin) [nM] | IC50 (A549; a549) [nM] | IC50 (DU-145; du-145) [nM] | IC50 (SK-BR-3; sk-br-3) [nM] | also measured
1 | Nc1ccc(Nc2cc(=O)oc3c4c(ccc23)CCCC4)cc1 [listing 1 of 3 here] | 56 | 53 | 58 | 53 | 74 | – | – | – | – | – | Activity (Mus musculus [2]): 70%; Activity (Mus musculus [3]): 15%; fold change (FC) (Mus musculus [4]): 4.5; fold change (FC) (Mus musculus [5]): 4
2 | COc1ccc(Nc2cc(=O)oc3c2ccc2ccccc23)cc1 | 110 | 130 | 170 | 110 | 130 | – | – | – | – | – | solubility [6]: 0.69 µg/mL (≈ 2.17 µM); Activity (Mus musculus [7]): Active; Activity (Mus musculus [2]): 75%; Activity (Mus musculus [3]): 15%; Activity (Mus musculus [8]): 55%; Activity (Mus musculus [9]): Non-toxic
3 | Nc1ccccc1Nc1cc(=O)oc2c3c(ccc12)CCCC3 [listing 1 of 2 here] | – | – | – | – | – | 7400 | 7000 | 8000 | > 10000 | 8700 | –
4 | O=c1cc(NC2CCN(Cc3ccccc3)CC2)c2ccc3c(c2o1)CCCC3 [listing 1 of 2 here] | – | – | – | – | – | 9100 | 8300 | > 10000 | 8300 | 9300 | –
5 | CN(C)c1ccc(Nc2cc(=O)oc3c2ccc2ccccc23)cc1 [listing 1 of 2 here] | – | – | – | – | – | 470 | 410 | 590 | 300 | 270 | –
6 | Nc1cccc(Nc2cc(=O)oc3c2ccc2ccccc23)c1 [listing 1 of 2 here] | 120 | 160 | 190 | 150 | 150 | – | – | – | – | – | –
7 | Nc1ccc(Nc2cc(=O)oc3c4c(ccc23)CCCC4)cc1 [listing 2 of 3 here] | – | – | – | – | – | 69 | 65 | 62 | 66 | 85 | –
8 | O=c1cc(NC2CCN(Cc3ccccc3)CC2)c2ccc3ccccc3c2o1 [listing 1 of 2 here] | – | – | – | – | – | > 10000 | 9400 | – | – | – | –
9 | O=c1cc(NC2CCN(Cc3ccccc3)CC2)c2ccc3ccccc3c2o1 [listing 2 of 2 here] | 8300 | 7600 | > 10000 | > 10000 | > 10000 | – | – | – | – | – | –
10 | Nc1ccccc1Nc1cc(=O)oc2c1ccc1ccccc12 [listing 1 of 2 here] | – | – | – | – | – | 8200 | 9000 | 9100 | 8700 | 9500 | –
11 | Nc1cccc2c(Nc3cc(=O)oc4c3ccc3ccccc34)cccc12 [listing 1 of 2 here] | 160 | 150 | 160 | 150 | 200 | – | – | – | – | – | –
12 | COc1ccc(Nc2cc(=O)oc3c4c(ccc23)CCCC4)cc1 | 37 | 46 | 49 | 38 | 64 | – | – | – | – | – | Activity (Mus musculus [7]): Active; Activity (Mus musculus [2]): 65%; Activity (Mus musculus [3]): 15%; Activity (Mus musculus [8]; Epithelial cell): inactive
13 | Nc1ccccc1Nc1cc(=O)oc2c3c(ccc12)CCCC3 [listing 2 of 2 here] | 4900 | 5200 | 5000 | 5000 | 5200 | – | – | – | – | – | –
14 | O=c1cc(NC2CCN(Cc3ccccc3)CC2)c2ccc3c(c2o1)CCCC3 [listing 2 of 2 here] | 6500 | 6200 | 7000 | 5800 | 7700 | – | – | – | – | – | –
15 | CN(C)c1ccc(Nc2cc(=O)oc3c2ccc2ccccc23)cc1 [listing 2 of 2 here] | 600 | 350 | 430 | 360 | 300 | – | – | – | – | – | –
16 | Nc1ccc(Nc2cc(=O)oc3c2ccc2ccccc23)cc1 [listing 1 of 3 here] | – | – | – | – | – | – | – | – | – | – | Activity (Mus musculus [7]): Active; Activity (Mus musculus [10]): Active; Activity (Mus musculus [11]): Active
17 | Nc1cccc2c(Nc3cc(=O)oc4c3ccc3ccccc34)cccc12 [listing 2 of 2 here] | – | – | – | – | – | 210 | 170 | 240 | 180 | 240 | –
18 | Nc1cccc(Nc2cc(=O)oc3c4c(ccc23)CCCC4)c1 [listing 1 of 2 here] | 440 | 470 | 400 | 440 | 480 | – | – | – | – | – | –
19 | CN(C)c1ccc(Nc2cc(=O)oc3c4c(ccc23)CCCC4)cc1 [listing 1 of 2 here] | – | – | – | – | – | 380 | 390 | 440 | 330 | 490 | –
20 | Nc1ccc(Nc2cc(=O)oc3c2ccc2ccccc23)cc1 [listing 2 of 3 here] | 54 | 44 | 55 | 40 | 38 | – | – | – | – | – | solubility [6]: 33.9 µg/mL (≈ 112 µM); Activity (Mus musculus [2]): 69%; Activity (Mus musculus [3]): 15%; Activity (Mus musculus [8]): 81%; Activity (Mus musculus [9]): Non-toxic; fold change (FC) (Mus musculus [4]): 4.8; fold change (FC) (Mus musculus [5]): 2.1
21 | Nc1cccc(Nc2cc(=O)oc3c4c(ccc23)CCCC4)c1 [listing 2 of 2 here] | – | – | – | – | – | 480 | 450 | 500 | 340 | 560 | –
22 | Nc1cccc(Nc2cc(=O)oc3c2ccc2ccccc23)c1 [listing 2 of 2 here] | – | – | – | – | – | 170 | 150 | 150 | 180 | 240 | –
23 | Nc1ccc(Nc2cc(=O)oc3c4c(ccc23)CCCC4)cc1 [listing 3 of 3 here] | – | – | – | – | – | – | – | – | – | – | Activity (Mus musculus [7]): Active; Activity (Mus musculus [8]; Epithelial cell): inactive; Activity (Mus musculus [10]): Active; Activity (Mus musculus [11]): Active
24 | CN(C)c1ccc(Nc2cc(=O)oc3c4c(ccc23)CCCC4)cc1 [listing 2 of 2 here] | 720 | 540 | 540 | 470 | 770 | – | – | – | – | – | –
25 | Nc1ccc(Nc2cc(=O)oc3c2ccc2ccccc23)cc1 [listing 3 of 3 here] | – | – | – | – | – | 48 | 47 | 54 | 49 | 53 | –
26 | Nc1ccccc1Nc1cc(=O)oc2c1ccc1ccccc12 [listing 2 of 2 here] | > 10000 | > 10000 | > 10000 | > 10000 | > 10000 | – | – | – | – | – | –
